According to paper PMC4834983 (Journal of medicinal chemistry, 2015):

How the values were obtained:
Stat3:Stat3 = Stat3:Stat3 (Mus musculus, UniProt P42227); assay: Cell-free EMSA, nuclear extracts pre-incubated with compound, hSIE probe; assay type: biochemical; details: for Stat3:Stat3/DNA-binding activity (complexation), cell-free EMSA: 5 μM, 30 min pre-incubation, NIH3T3/v-Src nuclear extracts
Stat3 = Stat3 DNA-binding activity/EMSA of nuclear extracts from treated glioma cells; assay type: cell-based, human; details: for effect on Stat3 DNA-binding activity in treated tumor cells: 5 μM, glioma cells, EMSA; for IC50: Homo sapiens, U-251, read-out: IC50 Stat3 DNA-binding activity in treated cells
Stat1:Stat1 = target: T1, Stat1:Stat1 (Mus musculus, UniProt P42225); assay: Cell-free EMSA, EGF-stimulated NIH3T3/hEGFR nuclear extracts; assay type: biochemical; details: 5 μM, 30 min pre-incubation
T1 sequence (P42225 2-749 limits assumed): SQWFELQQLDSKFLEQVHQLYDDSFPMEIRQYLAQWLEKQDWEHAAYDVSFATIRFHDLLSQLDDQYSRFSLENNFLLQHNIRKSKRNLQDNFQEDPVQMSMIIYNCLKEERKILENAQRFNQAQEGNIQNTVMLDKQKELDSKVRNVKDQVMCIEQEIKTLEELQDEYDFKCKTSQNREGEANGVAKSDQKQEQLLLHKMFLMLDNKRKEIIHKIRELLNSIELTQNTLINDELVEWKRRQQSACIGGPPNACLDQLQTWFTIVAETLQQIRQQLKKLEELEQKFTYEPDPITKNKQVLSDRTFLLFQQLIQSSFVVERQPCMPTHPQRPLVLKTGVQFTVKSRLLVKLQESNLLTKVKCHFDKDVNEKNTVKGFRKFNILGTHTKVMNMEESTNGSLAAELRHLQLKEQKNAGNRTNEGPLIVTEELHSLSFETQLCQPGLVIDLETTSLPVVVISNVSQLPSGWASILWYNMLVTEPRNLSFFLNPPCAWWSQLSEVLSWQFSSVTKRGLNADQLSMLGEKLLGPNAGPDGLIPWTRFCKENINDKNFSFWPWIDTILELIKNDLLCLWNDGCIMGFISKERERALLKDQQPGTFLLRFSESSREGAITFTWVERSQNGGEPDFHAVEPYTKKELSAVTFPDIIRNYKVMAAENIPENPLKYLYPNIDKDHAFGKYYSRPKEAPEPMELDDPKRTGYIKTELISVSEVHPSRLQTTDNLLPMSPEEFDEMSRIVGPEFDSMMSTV
Method in brief: (§1)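 Nuclear extracts from EGF-stimulated NIH3T3/hEGFR fibroblasts, containing active Stat1, Stat3 and Stat5, preincubated with 5 μM test compound for 30 min at room temperature. Then incubated 30 min with 32P-labelled probe before EMSA: hSIE (Stat1/Stat3 binding) or MGFe (bovine β-casein element; Stat1/Stat5 binding). STAT:DNA bands quantified as percent of control.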

pYStat3 = assay: Immunoblotting of pStat3 in treated U251MG cells; assay type: cell-based, human; details: for effect on pStat3 in treated tumor cells: 5 μM, glioma cells, immunoblotting
Method in brief: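 Whole-cell lysates from U251MG cells given test compound at 5 μM for 0–24 h, or at 0–5 μM for 2 h. Immunoblotted for pY705Stat3 and total Stat3, with GAPDH as loading reference.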

U251MG cells = assay: CyQuant cell proliferation assay; assay type: cell-based, human; details: for activity against U251MG cell growth: 5 μM; for IC50: Homo sapiens, U-251, 72 h, read-out: IC50 cell proliferation U251MG
Method in brief: (§2)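 CyQuant DNA-dye proliferation assay on cultured cells after 72 h exposure to test compound. Viability expressed relative to DMSO-treated control cells.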

MDA-MB-231 cells = assay: CyQuant cell proliferation assay; assay type: cell-based, human; details: for effect on MDA-MB-231 cell growth: 5 μM
Method in brief: as §2

U373MG cells = assay: CyQuant cell proliferation assay; assay type: cell-based; details: Homo sapiens, U373 MG, 72 h, read-out: IC50 cell proliferation U373MG
Method in brief: as §2

Stat5:Stat5 = assay: Cell-free EMSA, EGF-stimulated NIH3T3/hEGFR nuclear extracts, MGFe probe; assay type: biochemical, mouse; details: 5 μM, 30 min pre-incubation
Method in brief: as §1

SF295 cells = assay: CyQuant cell proliferation assay; assay type: cell-based; details: Homo sapiens, SF-295, 72 h, read-out: IC50 cell proliferation SF295
Method in brief: as §2

MCF-7 cells = assay: CyQuant cell proliferation assay; assay type: cell-based; details: Homo sapiens, MCF7, 72 h, read-out: IC50 cell proliferation MCF-7
Method in brief: as §2

Sequence of Stat3:Stat3 (P42227 2-770 limits assumed): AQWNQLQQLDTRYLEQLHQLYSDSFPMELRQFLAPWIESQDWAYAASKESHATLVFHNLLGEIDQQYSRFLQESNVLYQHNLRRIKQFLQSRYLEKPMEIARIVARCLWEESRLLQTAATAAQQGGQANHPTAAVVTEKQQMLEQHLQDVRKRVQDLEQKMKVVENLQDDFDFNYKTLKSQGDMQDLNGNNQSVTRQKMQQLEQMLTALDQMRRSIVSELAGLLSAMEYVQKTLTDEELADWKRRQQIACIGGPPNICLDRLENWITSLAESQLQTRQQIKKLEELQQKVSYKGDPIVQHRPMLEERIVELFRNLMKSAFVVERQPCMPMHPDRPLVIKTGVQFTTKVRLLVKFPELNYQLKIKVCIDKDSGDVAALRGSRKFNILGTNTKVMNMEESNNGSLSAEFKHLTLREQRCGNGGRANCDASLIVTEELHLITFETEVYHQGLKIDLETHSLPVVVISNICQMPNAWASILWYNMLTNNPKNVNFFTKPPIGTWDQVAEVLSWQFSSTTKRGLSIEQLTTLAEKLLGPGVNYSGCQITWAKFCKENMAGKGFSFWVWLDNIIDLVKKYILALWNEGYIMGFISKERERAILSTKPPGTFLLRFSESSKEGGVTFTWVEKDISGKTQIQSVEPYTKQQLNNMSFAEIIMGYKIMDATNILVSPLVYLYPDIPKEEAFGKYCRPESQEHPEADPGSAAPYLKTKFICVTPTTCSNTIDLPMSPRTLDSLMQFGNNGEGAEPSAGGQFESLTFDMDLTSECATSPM

Stat3:Stat3/DNA-binding activity (complexation), cell-free EMSA (Stat3:Stat3) | Compound | effect on Stat3 DNA-binding activity in treated tumor cells (Stat3) | effect on pStat3 in treated tumor cells (pYStat3) | activity against U251MG cell growth (U251MG cells) | further results
diminished | CC(C)=CCC/C(C)=C/C(=O)OCC1=C2/C(=C\[C@@]3(C)CC[C@](O)(O3)[C@H](C)C[C@@H]2O)OC1=O [Compound 31] | suppressed | suppressed | retained or improved the inhibitory potency | IC50 (Stat3): 500 to 2500 nM; effect on Stat1:Stat1 activity, cell-free EMSA (Stat1:Stat1): moderate effect; IC50 (U251MG cells): 1000 to 1200 nM
diminished | CCCC(CCC)C(=O)OCC1=C2/C(=C\[C@@]3(C)CC[C@](O)(O3)[C@H](C)C[C@@H]2O)OC1=O [Compound 37] | – | – | retained or improved the inhibitory potency | effect on MDA-MB-231 cell growth (MDA-MB-231 cells): strongly inhibited
only weakly inhibited | C[C@@H]1C[C@H](O)C2=C(CO)C(=O)O/C2=C/[C@@]2(C)CC[C@]1(O)O2 [Compound 14] | – | little impact | – | –
only weakly inhibited | C/C=C(\C)C(=O)O[C@H]1C[C@@H](C)[C@]2(O)CC[C@](C)(/C=C3/OC(=O)C(CO)=C31)O2 [Compound 8] | – | little impact | – | –
moderate inhibitory effects | CCC(C)C(=O)OCC1=C2/C(=C\[C@@]3(C)CC[C@](O)(O3)[C@H](C)C[C@@H]2O)OC1=O (stereo partly drawn) [Compound 29] | – | little effect | weakly-active or inactive | –
– | C=C1C(=O)O[C@H]2[C@H]1CC/C(C)=C/CC[C@@]1(C)O[C@@H]21 [parthenolide, reference compound] | – | – | – | Stat3 activity in tumor cells, control compounds (pYStat3; Fig. S5E(ii)): did not inhibit; cell growth activity, control compounds (U251MG cells; panel of cell lines, Fig. S5E(i)): poorly-active or non-specific in activity
only weakly inhibited | C/C(=C\CO)C(=O)O[C@H]1C[C@@H](C)[C@]2(O)CC[C@](C)(/C=C3/OC(=O)C(CO)=C31)O2 [Compound 21] | – | little impact | – | –
diminished | CC(C)=CC(=O)OCC1=C2/C(=C\[C@@]3(C)CC[C@](O)(O3)[C@H](C)C[C@@H]2O)OC1=O [Compound 32] | – | moderate effect | weakly-active or inactive | –
only weakly inhibited | C=C(C)C(=O)O[C@H]1C[C@@H](C)[C@]2(OC)CC[C@](C)(/C=C3/OC(=O)C(CO)=C31)O2 [Compound 28] | – | little impact | – | –
diminished | C=C(C)C(=O)O[C@H]1C[C@@H](C)[C@]2(O)CC[C@](C)(/C=C3/OC(=O)C(COC(C)=O)=C31)O2 [Compound 7] | strongly inhibited | strongly inhibited | – | IC50 (MDA-MB-231 cells; Homo sapiens, MDA-MB-231, 72 h, read-out: IC50 cell proliferation MDA-MB-231): 5200 to 9100 nM; effect on Stat1:Stat1 activity, cell-free EMSA (Stat1:Stat1): weak effects; IC50 (U373MG cells): 6600 to 8200 nM; effect on Stat5:Stat5 activity, cell-free EMSA (Stat5:Stat5): weak effects; IC50 (SF295 cells): 7400 to 18300 nM; IC50 (MCF-7 cells): 4800 to 9600 nM
moderate inhibitory effects | C/C=C(\C)C(=O)O[C@H]1C[C@@H](C)[C@]2(OC)CC[C@](C)(/C=C3/OC(=O)C(COC(=O)/C=C/c4ccccc4)=C31)O2 [Compound 40] | – | – | retained or improved the inhibitory potency | effect on MDA-MB-231 cell growth (MDA-MB-231 cells): strongly inhibited
diminished | C[C@@H]1C[C@H](O)C2=C(COC(=O)CCc3ccccc3)C(=O)O/C2=C/[C@@]2(C)CC[C@]1(O)O2 [Compound 36] | suppressed | suppressed | retained or improved the inhibitory potency | IC50 (Stat3): 500 to 2500 nM; IC50 (U251MG cells): 1000 to 1200 nM
diminished | C[C@@H]1C[C@H](O)C2=C(COC(=O)/C=C/c3ccccc3)C(=O)O/C2=C/[C@@]2(C)CC[C@]1(O)O2 [Compound 30] | suppressed | suppressed | retained or improved the inhibitory potency | IC50 (Stat3): 500 to 2500 nM; IC50 (U251MG cells): 1000 to 1200 nM
diminished | C[C@@H]1C[C@H](O)C2=C(COC(=O)/C=C/c3ccc(C(F)(F)F)cc3)C(=O)O/C2=C/[C@@]2(C)CC[C@]1(O)O2 [Compound 35] | – | – | retained or improved the inhibitory potency | –
diminished | C/C=C(\C)C(=O)OCC1=C2/C(=C\[C@@]3(C)CC[C@](OC)(O3)[C@H](C)C[C@@H]2OC(=O)/C(C)=C/C)OC1=O [Compound 39] | suppressed | suppressed | retained or improved the inhibitory potency | effect on MDA-MB-231 cell growth (MDA-MB-231 cells): strongly inhibited; IC50 (Stat3): 500 to 2500 nM
only weakly inhibited | C=C(C)C(=O)O[C@H]1C[C@@H](C)[C@]2(O)CC[C@](C)(/C=C3/OC(=O)C(CO)=C31)O2 [Compound 18] | – | little impact | – | –
– | CCN1C(=O)C=CC1=O [NEM, N-ethylmaleimide, reference compound] | – | – | – | Stat3:Stat3/DNA complexation, dose-dependent (Stat3:Stat3; Fig. S3B): inhibits
only weakly inhibited | C/C=C(/C)C(=O)O[C@H]1C[C@@H](C)[C@]2(O)CC[C@](C)(/C=C3/OC(=O)C(CO)=C31)O2 [Compound 19] | – | little impact | – | –
diminished | C[C@@H]1C[C@H](O)C2=C(COC(=O)/C=C/c3ccc(F)cc3)C(=O)O/C2=C/[C@@]2(C)CC[C@]1(O)O2 [Compound 34] | – | – | retained or improved the inhibitory potency | effect on MDA-MB-231 cell growth (MDA-MB-231 cells): strongly inhibited
diminished | CC(C)=CCCC(C)CC(=O)OCC1=C2/C(=C\[C@@]3(C)CC[C@](O)(O3)[C@H](C)C[C@@H]2O)OC1=O (stereo partly drawn) [Compound 33] | suppressed | suppressed | retained or improved the inhibitory potency | IC50 (Stat3): 500 to 2500 nM; IC50 (U251MG cells): 1000 to 1200 nM
